Laboratory results as given in ChEMBL document CHEMBL3286239, “Synthesis and biological evaluation of novel naphthalene compounds as potential antidepressant agents” (Eur J Med Chem, 2014).
The source made the active and inactive calls. No cut-off for these calls is given here.

Columns and labels:
PC-12 [1] = experiment: Neurorestorative activity against H2O2-induced oxidant injury in rat PC12 cells assessed as restorative rate at 40 uM measured after 48 hrs pretreated with 200 uM H2O2 for 1 hr by MTT assay; type: functional
How it was run: (§1)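 PC12 cells at 1×10^4/well in DMEM with 10% FBS and 5% horse serum for 24 h. Exposed to 200 μM H₂O₂ for 1 h, washed twice with PBS, then compound (10, 20 or 40 μM) in DMEM for 48 h. MTT 0.5 mg/ml final for 4 h, DMSO solubilization, A570. Restoration rate from absorbance relative to injured control; mean ± S.D. of six independent experiments.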

Mus musculus [2] = experiment: Toxicity in C57 mouse assessed as increase in spontaneous locomotor activity at 32 mg/kg, ip for 14 days by open field test; type: organism-based; parameters: dose 32 mg/kg, route intraperitoneal; conditions: in vivo, 336 h
How it was run: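 Male C57 mice (20–24 g), 10 per group, 12 h light/dark cycle, food and water ad libitum. Dosed i.p. at 32 mg/kg daily for 14 days, then total distance travelled measured in an open field arena.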

PC-12 [3] = experiment: Neurorestorative activity against H2O2-induced oxidant injury in rat PC12 cells assessed as restorative rate at 20 uM measured after 48 hrs pretreated with 200 uM H2O2 for 1 hr by MTT assay; type: functional; how it was run: as §1
PC-12 [4] = experiment: Neuroprotective activity against rat PC12 cells assessed as protection against corticosterone- induced lesion at 1.25 uM after 1 day by MTT assay; type: functional
How it was run: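 Low-differentiated PC12 cells at 1×10^4/well in DMEM with 5% heat-inactivated horse serum and 10% FBS for 24 h. Then 200 μM corticosterone plus compound at 1.25 μM for 1 day. MTT 0.5 mg/ml final for 4 h, formazan in DMSO, A570. Protection rate = (A_drug − A_corticosterone)/A_corticosterone ×100; mean ± S.D. of six independent experiments.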

Mus musculus [5] = experiment: Antidepressant-like activity in C57 mouse assessed as reduction in immobility time at 32 mg/kg, ip administered from day 2 to 15 measured on 2nd and 15th day 30 mins after drug challenge by forced swim test; type: functional; conditions: route intraperitoneal
How it was run: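 Male C57 mice (20–24 g), 10 per group. Day 1: 15 min pre-swim in a cylinder (20 cm diameter) with 15 cm water at 22–25 °C. Days 2–15: daily i.p. 32 mg/kg in 30% β-cyclodextrin. On days 2 and 15, a 6 min swim 30 min after dosing. Immobility (speed <20 mm/s) scored over the last 4 min from video. Mean ± S.D.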

PC-12 [6] = experiment: Neurorestorative activity against H2O2-induced oxidant injury in rat PC12 cells assessed as restorative rate at 10 uM measured after 48 hrs pretreated with 200 uM H2O2 for 1 hr by MTT assay; type: functional; how it was run: as §1
[7] = (§2) Cytotoxicity against human HEK293 cells as inhibition of cell viability at 80 uM after 24 hrs by MTT assay; type: cell-based; conditions: HEK293 cells, read-out: INH
[8] = Cytotoxicity against human L02 cells as inhibition of cell viability at 80 uM after 24 hrs by MTT assay; type: cell-based; conditions: for cytotoxicity at 24 h, 80 µM: L02 cells, read-out: INH
HEK293 = experiment: as §2; type: cell-based; conditions: hek293, 24 h, 80 µM
PC-12 [9] = experiment: Neuroprotective activity against corticosterone- induced morphological change in rat PC12 cells assessed as decrease in cycloid shape at 1.25 uM after 24 hrs by inverted microscopic analysis; type: functional, cell-based
How it was run: (§3)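 PC12 cells seeded at 1×10^6 cells/mL and grown 1 d. Exposed to corticosterone 0.2 mM with or without drug at 1.25 μM for 24 h. Photographed by inverted microscope in three random fields per group. Cells with shrunk axons and cycloid shape counted as injured, normal neuron-like cells counted separately, using computer-assisted image analysis.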

PC-12 [10] = experiment: Neuroprotective activity against corticosterone- induced morphological change in rat PC12 cells assessed as decrease in shrunk axons at 1.25 uM after 24 hrs by inverted microscopic analysis; type: functional, cell-based; how it was run: as §3

| Compound | Activity (PC-12 [1]) | Activity (Mus musculus [2]) | Activity (PC-12 [3]) | Activity (PC-12 [4]) | inhibition in vivo at 32 mg/kg (Mus musculus [5]) | Activity (PC-12 [6]) | cytotoxicity at 24 h, 80 µM [7] | cytotoxicity at 24 h, 80 µM [8] | Activity ([8]; l02, 24 h, 80 µM) | Activity (HEK293) | inhibition (PC-12 [9]) | inhibition (PC-12 [10]) |
| --- | --- | --- | --- | --- | --- | --- | --- | --- | --- | --- | --- | --- |
| CNCCC(Oc1ccc(C(F)(F)F)cc1)c1ccccc1 (stereo unspecified) [FLUOXETINE] | inactive | 66.4% | inactive | 19.7% | 50.7% | 2.8% | – | – | – | – | – | – |
| COc1ccc(OC)c(C(=O)N2CC(C(=O)NCCc3cccc4ccc(OC)cc34)C2)c1 | inactive | – | inactive | 22.3% | – | inactive | 33.4% | 1.3% | – | – | – | – |
| COc1ccc2cccc(CCNC(=O)C3CN(C(=O)N(C)C)C3)c2c1 | 4.3% | – | 1.2% | inactive | – | inactive | 2.5% | – | Non-toxic | – | – | – |
| COc1ccc2cccc(CCNC(=O)C3CN(S(=O)(=O)N(C)C)C3)c2c1 | inactive | – | 2.1% | inactive | – | inactive | 4.6% | 7.4% | – | – | – | – |
| COc1ccc2cccc(CCNC(=O)C3CN(C(=O)c4ccncc4Cl)C3)c2c1 | 2.1% | – | inactive | inactive | – | inactive | 17.3% | 4.8% | – | – | – | – |
| COc1ccc2cccc(CCNC(=O)C3CN(C(=O)OCc4ccccc4)C3)c2c1 | 7.3% | – | 6.6% | inactive | – | 3.2% | 1% | 12.1% | – | – | – | – |
| COc1ccc2cccc(CCNC(=O)C3CN(C(=O)C(F)(F)F)C3)c2c1 | inactive | 88.5% | inactive | 43.5% | 58.4% | inactive | – | 2.6% | – | Non-toxic | Active | Active |
| COc1ccc2cccc(CCNC(=O)C3CN(C(=O)c4cc([N+](=O)[O-])cc([N+](=O)[O-])c4)C3)c2c1 | inactive | – | 1.7% | inactive | – | inactive | 11.1% | 15.8% | – | – | – | – |
| COc1cc(OC)cc(C(=O)N2CC(C(=O)NCCc3cccc4ccc(OC)cc34)C2)c1 | inactive | – | 2.1% | inactive | – | inactive | 13.1% | 13.1% | – | – | – | – |
| COc1ccc2cccc(CCNC(=O)C3CN(C(C)=O)C3)c2c1 | 1% | – | 0.6% | inactive | – | inactive | 6.2% | 2.3% | – | – | – | – |
| COc1ccc2cccc(CCNC(=O)C3CN(C(=O)c4ccc(C#N)cc4)C3)c2c1 | inactive | – | inactive | 25.8% | – | inactive | 17.5% | 1% | – | – | – | – |
| COc1ccc2cccc(CCNC(=O)C3CN(C(=O)c4ccc(C(F)(F)F)cc4)C3)c2c1 | inactive | – | inactive | 14.6% | – | inactive | 24.6% | 7.9% | – | – | – | – |
| COc1ccc2cccc(CCNC(=O)C3CN(C(=O)c4ccccc4)C3)c2c1 | 4.6% | – | 6.6% | inactive | – | 2.9% | 11.9% | 3.8% | – | – | – | – |
| COc1ccc2cccc(CCNC(=O)C3CN(S(=O)(=O)c4ccc(Cl)cc4)C3)c2c1 | 6.8% | – | 4.5% | 25.3% | – | 4.6% | 21.5% | 33.6% | – | – | – | – |
| COc1ccc2cccc(CCNC(=O)C3CN(C(=O)c4ccc(Cl)cc4)C3)c2c1 | 4.7% | – | inactive | 39.2% | 49.1% | 0.3% | 11.8% | 5.9% | – | – | Active | Active |
| COc1ccc2cccc(CCNC(=O)C3CN(C(=O)c4ccccn4)C3)c2c1 | inactive | – | inactive | inactive | – | 0.7% | 31.8% | 11.2% | – | – | – | – |
| COc1ccc2cccc(CCNC(=O)C3CN(S(C)(=O)=O)C3)c2c1 | 3.7% | – | inactive | 1.4% | – | 0.9% | 8.5% | 4.4% | – | – | – | – |
| COc1ccc(C(=O)N2CC(C(=O)NCCc3cccc4ccc(OC)cc34)C2)cc1 | inactive | – | inactive | inactive | – | inactive | 8.9% | 7.8% | – | – | – | – |
| CCC(=O)N1CC(C(=O)NCCc2cccc3ccc(OC)cc23)C1 | 7.5% | – | inactive | inactive | – | inactive | 11.2% | 2.9% | – | – | – | – |
| COc1ccc2cccc(CCNC(C)=O)c2c1 [AGOMELATINE] | inactive | 85.3% | 2.7% | 26.2% | 8.4% | inactive | – | – | – | – | – | – |
| CC#C[C@]1(O)CC[C@H]2[C@@H]3CCC4=CC(=O)CCC4=C3[C@@H](c3ccc(N(C)C)cc3)C[C@@]21C [MIFEPRISTONE] | – | – | – | 31.1% | – | – | – | – | – | – | – | – |
| COc1ccc2cccc(CCNC(=O)C3CN(C(=O)c4ccco4)C3)c2c1 | inactive | – | inactive | 38.8% | 36.2% | inactive | 26.4% | 3.2% | – | – | – | – |
| COc1ccc2cccc(CCNC(=O)C3CN(S(=O)(=O)c4ccc(C)cc4)C3)c2c1 | inactive | – | inactive | inactive | – | inactive | 3.6% | 2.7% | – | – | – | – |
